Hits are enriched below; roughly 3% of the tested compounds scored in any of these assays.
FID counter = counter-screen for HCV NS3 helicase inhibitors: DNA intercalator displacement; AID 1845; inhibition, % at 7.9 µM; DNA fluorescent intercalator displacement, fluorescence; actives 0.17% (n = 290,000); in the data active means inhibition above about 37%;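 further: 0% = vehicle and 100% = reference compound; higher means more ethidium bromide displaced from hairpin DNA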
ANO1 activ = activators or potentiators of mouse TMEM16A chloride channel. Q8BHY3. HEK293 TMEM16A/YFP-H148Q/I152L, iodide quench fluorescence; stronger effect = lower value. B-score at 10 µM. actives 0.3% (n = 340,000);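 active means fluorescence-ratio B-score plate-corrected deviation score at least 3 library SD below zero, with starting fluorescence score within 5 deviations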;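 further: channel opened by trigger with iodide after compound preincubation; score built on the fluorescence ratio of max minus min over baseline; more negative score means more quench and so TMEM16A activation or potentiation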
ANO1 block = inhibitors of mouse TMEM16A calcium-activated chloride channel; actives 1.2% (n = 310,000); HEK293 TMEM16A/YFP iodide influx fluorescence, ionomycin; normalized B-score (activity score, 25-100; higher = stronger inhibition) at 10 µM; Q8BHY3;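 active means ratio plate-corrected score three or more library SD toward inhibition, starting fluorescence score within five deviations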;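 further: score derived from kinetic fluorescence span divided by baseline fluorescence per well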
Kir21 block = blocks the mouse Kir2.1 inward-rectifier potassium channel; HEK293-Kir2.1, FluxOR thallium flux fluorescence; stronger effect = lower value; B-score at 10 µM; actives 0.85% (n = 310,000); P35561;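 active means fluorescence ratio B-score at or below minus 3 SD of library scores, with starting-brightness B-score within 2 SD, cut at about -4.2 in these data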;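 further: channel flux triggered by added potassium and thallium sulfate stimulus; B-score of peak minus minimum fluorescence over baseline after thallium stimulus; more negative B-score means stronger Kir2.1 block with less thallium influx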
SR-BI DiI inh = mouse SR-BI HDL lipid transfer inhibition | Q61009 | inhibition, % at 12.5 µM | actives 0.96% (n = 320,000) | ldlA[mSR-BI] CHO cells, DiI-HDL uptake fluorescence, 3 h;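 active means mean replicate inhibition of at least 70% and a set share of replicates each scoring 70 or more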;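 further: 0% = median of neutral control wells and 100% = median of positive control wells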
SR-BI uptake up = activators of SR-BI mediated HDL lipid uptake; actives 0.096% (n = 320,000); AID 504775; CHO ldlA[mSR-BI] cells, DiI-HDL uptake fluorescence, 3 h; 100 = double the neutral-control signal; activation, % at 12.5 µM;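 active means mean replicate activation of at least 60% and every replicate at or above 60%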;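 further: 0% = median plate neutral-control signal and 100% = twice that signal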
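Test system: SR-BI-overexpressing, LDLR-lacking CHO cells; Medium: Ham's F12 with 0.5% BSA, HEPES 25 mM, pH 7.4; Schedule: 3 h, 37 °C; Technique: bottom-read fluorescence, 550/595 nm.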
The depositor's hits bear a star; i = inactive; u = inconclusive; x = no result shown.

SMILES	FID counter	ANO1 activ	ANO1 block	Kir21 block	SR-BI DiI inh	SR-BI uptake up
O=C(COC(=O)c1ccc(OC(F)F)cc1)NCCCN1CCCC1=O	-4	i	i	-1.3	-9	9
COc1ccc(Nc2nc(-c3cccc([N+](=O)[O-])c3)nc3ccccc23)c(OC)c1	-1	i	i	-1.5	91*	-91
COc1cccc(Nc2nc(CC(C)=O)ns2)c1	-3	i	i	-1.8	-6	6
O=C(CCC1CCCC1)Nc1ccccc1-c1ccccc1	-22	i	i	-3.2	7	-7
COc1cccc(/C=N/NC(=O)CNC(=O)c2ccc3c(c2)OCCO3)c1O	2	i	i	0.81	-13	13
CCN(CC)CCN(Cc1cc2cc3c(cc2[nH]c1=O)OCCO3)C(=S)NC	-7	i	i	0.02	-18	18
CCCn1nc([N+](=O)[O-])c(C(C#N)c2nc3ccccc3o2)c(Cl)c1=O (configuration not stated)	8	i	100*	-0.72	1	-1
O=C(CCSc1nc(-c2ccco2)cc(C(F)(F)F)n1)NCc1ccccn1	-19	-15*	i	0	x	x
Cc1ccccc1NC(=O)NCCc1nc2ccccc2[nH]1	0	i	i	0.13	-1	1
Cc1cc(/C=C2\NC(=S)N(C)C2=O)ccc1N1CCCC1	0	i	i	-0.82	48	-48
CC(C)[C@H](NC(=O)c1ccccc1)C(=O)OCC(=O)c1ccc2c(c1)NC(=O)CO2	-16	i	i	-0.37	10	-10
Cc1c(C(=O)Nc2ccccc2)sc2nc(-c3ccccc3)cn12	-14	i	i	-0.59	77*	-77
CN=C(Nc1ccc2c(c1)OCO2)SC1CC(=O)N(c2ccccc2)C1=O (configuration not stated)	-9	i	25*	-0.46	29	-29
CCc1ccc2nc(N(CCCN(C)C)C(=O)c3ccc(C(=O)c4ccccc4)cc3)sc2c1	38*	i	i	-0.69	-10	10
Cc1ccc(SCC(=O)Nc2cccc(S(=O)(=O)N3CCOCC3)c2)cc1C	x	i	x	x	31	-31
CC(C)OCCCNc1nc(-c2ccccc2)nc2ccccc12	4	i	i	1.6	38	-38
C#CCn1cc(/C=N/Nc2nc3ccccc3[nH]2)c2ccccc21	6	i	i	-6.4*	55	-55
O=[N+]([O-])c1ccc(N2CCCC2)cc1NCc1ccccc1	3	-6.5*	i	0.99	u	-72
CCCCCCSc1nnc(-c2cnn(-c3ccccc3)c2-n2cccc2)n1C	-25	i	100*	2.3	21	-21
COc1cc(CNC(C)(C)CO)cc(Br)c1OCc1ccc(Cl)cc1Cl	32	i	i	-10*	-23	23
CC(=O)C(Cl)C(=O)Nc1ccccc1 (configuration not stated)	3	i	x	x	3	-3
COc1ccc(NS(=O)(=O)c2cccc(NC(=O)NC3CCCCC3)c2)cc1	-12	i	25*	0.04	x	x
C#CCOCCOCCOCCNc1nc(N2CCN(C(=O)[C@H](CCCCN)n3cc(C(N)CO)nn3)CC2)nc(N2CCN(C(=O)[C@H](CCC(=O)O)n3cc(C(N)CC(C)C)nn3)CC2)n1 (some centres not stated)	x	x	x	-0.54	x	x
Cc1ccccc1OCC(=O)NCCC1=CCCCC1	-22	i	i	-5.4*	1	-1
O=C(N/N=C/c1cc([N+](=O)[O-])ccc1O)c1cccc2cc[nH]c12	0	i	i	3	144*	-144
CC(C)CN(C(=O)CSc1n[nH]c(-c2cccs2)n1)C1CCS(=O)(=O)C1 (configuration not stated)	x	i	x	x	-18	18
C=CCNCCOc1ccc(C(C)(C)c2ccccc2)cc1	8	i	i	-12*	-14	14
COc1ccc(C2NC(c3ccc(OC)cc3OC)C(C)C(=O)C2C)c(OC)c1 (configuration not stated)	-11	-5.9*	i	1.9	-4	4
O=C(CCCN1C(=O)/C(=C\c2cccs2)SC1=S)Nc1ccc(C(=O)O)cc1	-21	i	i	-0.77	-7	7

Screening data from PubChem BioAssay.
